Experimental data from ChEMBL document CHEMBL5329210, “Novel piperazine-1,2,3-triazole leads for the potential treatment of pancreatic cancer” (RSC Med Chem, 2023).

What was measured:
[1] = test system: PANC-1; assay: Inhibition of cell growth of human PANC-1 cells measured after 72 hrs by CCK8 assay; assay type: functional
[2] = test system: BXPC-3; assay: Inhibition of cell growth of human BXPC-3 cells measured after 72 hrs by CCK8 assay; assay type: functional
Method in brief: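 CCK-8 viability in human pancreatic cancer lines. Compounds were added over 100–0.05 μM 24 h after seeding, alongside a 0.5% DMSO vehicle. After 72 h, CCK-8 was incubated for 1 h at 37 °C. A450 minus A650 was expressed as % of vehicle. IC50 was taken from the dose-response curve. Seeding was 3×10^3/well for MiaPaCa2 and 7×10^3/well for BxPC3 and CFPAC-1. n = 3.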

[3] = test system: ASPC1; assay: Inhibition of cell growth of human ASPC1 cells measured after 72 hrs by CCK8 assay; assay type: functional
[4] = test system: Capan-2; assay: Inhibition of cell growth of human Capan-2 cells measured after 72 hrs by CCK8 assay; assay type: functional
[5] = test system: HPAC; assay: Inhibition of cell growth of human HPAC cells measured after 72 hrs by CCK8 assay; assay type: functional
[6] = test system: A2780; assay: Inhibition of cell growth of human A2780 cells measured after 72 hrs by MTT assay; assay type: functional
Method in brief: (§1)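 MTT read-out. Cancer lines were grown in DMEM with 10% FBS, glutamine and antibiotics. MCF10A was grown in DMEM:F12 with 5% horse serum, EGF, hydrocortisone, cholera toxin and insulin. Cells were plated in duplicate at 2500–4000/well, and drug was added 24 h later. After 72 h, absorbance was read at 540 nm. Single-point lines used 25 μM. GI50 is 50% growth inhibition versus untreated control. n = 3.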

[7] = test system: MCF7; assay: Inhibition of cell growth of human MCF7 cells measured after 72 hrs by MTT assay; assay type: functional; method in brief: as §1
[8] = test system: A-431; assay: Inhibition of cell growth of human A-431 cells measured after 72 hrs by MTT assay; assay type: functional; method in brief: as §1
[9] = test system: NCI-H460; assay: Inhibition of cell growth of human NCI-H460 cells measured after 72 hrs by MTT assay; assay type: functional; method in brief: as §1
[10] = Inhibition of cell growth of human MCF-10A cells measured after 72 hrs by MTT assay; assay type: toxicity, cell-based; method in brief: as §1
[11] = test system: MIA PaCa-2; assay: Inhibition of cell growth of human MIA PaCa-2 cells at 25 uM measured after 72 hrs by CCK8 assay relative to control; assay type: functional
Method in brief: (§2)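 Single 25 μM exposure, read by CCK-8, n = 3, relative to control. Seeding was 3×10^3/well for MiaPaCa2, 7×10^3/well for BxPC3 (in RPMI-1640/10% FBS) and 1×10^4/well for HPDE (in KSFM with rEGF/BPE). After 24 h attachment, cells were exposed for 72 h. CCK-8 was then incubated for 1 h, and A450 minus A650 was compared with 0.5% DMSO.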

[12] = test system: MIA PaCa-2; assay: Inhibition of cell growth of human MIA PaCa-2 cells measured after 72 hrs by MTT assay; assay type: functional; method in brief: as §1
[13] = test system: U-87 MG; assay: Inhibition of cell growth of human U87 cells measured after 72 hrs by MTT assay; assay type: functional, U-87MG ATCC; method in brief: as §1
[14] = test system: BXPC-3; assay: Inhibition of cell growth of human BXPC-3 cells at 25 uM measured after 72 hrs by CCK8 assay relative to control; assay type: functional; method in brief: as §2
[15] = test system: BE(2)-C; assay: Inhibition of cell growth of human BE2C cells measured after 72 hrs by MTT assay; assay type: functional; method in brief: as §1
[16] = Inhibition of cell growth of human SJG2 cells measured after 72 hrs by MTT assay; assay type: functional; details: SJ-G2; method in brief: as §1
[17] = test system: HT-29; assay: Inhibition of cell growth of human HT-29 cells measured after 72 hrs by MTT assay; assay type: functional; method in brief: as §1
[18] = Inhibition of cell growth of human HPDE cells at 25 uM measured after 72 hrs by CCK8 assay relative to control; assay type: toxicity, cell-based; method in brief: as §2
[19] = test system: DU-145; assay: Inhibition of cell growth of human DU-145 cells measured after 72 hrs by MTT assay; assay type: functional; method in brief: as §1
[20] = test system: Capan-2; assay: Inhibition of cell growth of human Capan-2 cells measured after 72 hrs by MTT assay; assay type: functional; method in brief: as §1
[21] = test system: ASPC1; assay: Inhibition of cell growth of human ASPC1 cells measured after 72 hrs by MTT assay; assay type: functional; method in brief: as §1
[22] = test system: PANC-1; assay: Inhibition of cell growth of human PANC-1 cells measured after 72 hrs by MTT assay; assay type: functional; method in brief: as §1
[23] = test system: BXPC-3; assay: Inhibition of cell growth of human BXPC-3 cells measured after 72 hrs by MTT assay; assay type: functional; method in brief: as §1
[24] = test system: HPAC; assay: Inhibition of cell growth of human HPAC cells measured after 72 hrs by MTT assay; assay type: functional; method in brief: as §1
[25] = test system: BE(2)-C; assay: Inhibition of cell growth of human BE2C cells at 25 uM measured after 72 hrs by MTT assay relative to control; assay type: functional; method in brief: as §1
[26] = test system: HPAC; assay: Inhibition of cell growth of human HPAC cells at 25 uM measured after 72 hrs by MTT assay relative to control; assay type: functional; method in brief: as §1
[27] = test system: BXPC-3; assay: Inhibition of cell growth of human BXPC-3 cells at 25 uM measured after 72 hrs by MTT assay relative to control; assay type: functional; method in brief: as §1
[28] = test system: MCF7; assay: Inhibition of cell growth of human MCF7 cells at 25 uM measured after 72 hrs by MTT assay relative to control; assay type: functional; method in brief: as §1
[29] = test system: HT-29; assay: Inhibition of cell growth of human HT-29 cells at 25 uM measured after 72 hrs by MTT assay relative to control; assay type: functional; method in brief: as §1
[30] = test system: PANC-1; assay: Inhibition of cell growth of human PANC-1 cells at 25 uM measured after 72 hrs by MTT assay relative to control; assay type: functional; method in brief: as §1
[31] = test system: MIA PaCa-2; assay: Inhibition of cell growth of human MIA PaCa-2 cells at 25 uM measured after 72 hrs by MTT assay relative to control; assay type: functional; method in brief: as §1
[32] = Inhibition of cell growth of human MCF-10A cells at 25 uM measured after 72 hrs by MTT assay relative to control; assay type: toxicity, cell-based; method in brief: as §1
[33] = test system: ASPC1; assay: Inhibition of cell growth of human ASPC1 cells at 25 uM measured after 72 hrs by MTT assay relative to control; assay type: functional; method in brief: as §1
[34] = test system: A2780; assay: Inhibition of cell growth of human A2780 cells at 25 uM measured after 72 hrs by MTT assay relative to control; assay type: functional; method in brief: as §1
[35] = test system: Capan-2; assay: Inhibition of cell growth of human Capan-2 cells at 25 uM measured after 72 hrs by MTT assay relative to control; assay type: functional; method in brief: as §1

| SMILES | GI50 [1] [µM] | GI50 [2] [µM] | GI50 [3] [µM] | GI50 [4] [µM] | GI50 [5] [µM] | GI50 [6] [µM] | GI50 [7] [µM] | GI50 [8] [µM] | GI50 [9] [µM] | GI50 at 72 h [10] [µM] | inhibition at 25 µM [11] [%] | GI50 [12] [µM] | GI50 [13] [µM] | inhibition at 25 µM [14] [%] | GI50 [15] [µM] | GI50 [16] [µM] | GI50 [17] [µM] | inhibition at 72 h, 25 µM [18] [%] | GI50 [19] [µM] | other results |
| --- | --- | --- | --- | --- | --- | --- | --- | --- | --- | --- | --- | --- | --- | --- | --- | --- | --- | --- | --- | --- |
| CCc1ccc(-c2cn(CCCN3CCN(S(=O)(=O)c4ccc(C(F)(F)F)cc4)CC3)nn2)cc1 | 6.1 | 3.7 | 8 | 6.1 | 5.8 | – | – | – | – | – | – | – | – | – | – | – | – | – | – | – |
| Cc1ccc(-c2cn(CCCN3CCN(S(=O)(=O)c4ccc(C(F)(F)F)cc4)CC3)nn2)cc1 | 6.1 | 4 | 7.3 | 5 | 5 | – | – | – | – | – | – | – | – | – | – | – | – | – | – | – |
| COc1cccc(-c2cn(CCCN3CCN(S(=O)(=O)c4ccc(C)cc4)CC3)nn2)c1 | – | – | – | – | – | 29 | 33 | > 50 | > 50 | > 50 | < 10 | > 50 | > 50 | < 10 | > 50 | > 50 | 22 | 45 | > 50 | – |
| O=S(=O)(c1ccc(C(F)(F)F)cc1)N1CCN(CCCn2cc(-c3ccc(Br)cc3)nn2)CC1 | 6.8 | 8 | 8.3 | 7.7 | 9.6 | – | – | – | – | – | – | – | – | – | – | – | – | – | – | – |
| COc1ccccc1-c1cn(CCCN2CCN(S(=O)(=O)c3ccc(C(F)(F)F)cc3)CC2)nn1 | – | – | – | – | – | 0.8 | 0.36 | – | – | 1 | – | 0.64 | – | – | 0.59 | – | 0.47 | – | – | GI50 [20]: 0.56 µM; GI50 [21]: 0.61 µM; GI50 [22]: 680 nM; GI50 [23]: 0.48 µM; GI50 [24]: 0.43 µM |
| COc1ccc(S(=O)(=O)N2CCN(CCCn3cc(-c4cccc(OC)c4)nn3)CC2)cc1 | – | – | – | – | – | 27 | 38 | > 50 | > 50 | > 50 | 20.3 | > 50 | > 50 | < 10 | > 50 | 32 | 30 | 33.9 | > 50 | – |
| COc1cccc(-c2cn(CCCN3CCN(S(=O)(=O)c4ccc(Br)cc4)CC3)nn2)c1 | – | – | – | – | – | 20 | 14 | 40 | 35 | 29 | < 10 | > 50 | > 50 | 10.7 | 20 | 23 | 18 | 32.6 | 25 | – |
| COc1ccc(-c2cn(CCCN3CCN(S(=O)(=O)c4ccc(C(F)(F)F)cc4)CC3)nn2)cc1 | – | – | – | – | – | 6.2 | 6.1 | – | – | 4.9 | – | 7.8 | – | – | 6.4 | – | 8.6 | – | – | GI50 [20]: 8.4 µM; GI50 [21]: 14 µM; GI50 [22]: 5200 nM; GI50 [23]: 12 µM; GI50 [24]: 16 µM |
| Cc1ccc(-c2cn(CCCN3CCN(S(=O)(=O)c4cccc(C(F)(F)F)c4)CC3)nn2)cc1 | – | – | – | – | – | – | – | – | – | – | – | – | – | – | – | – | – | – | – | inhibition at 25 µM [25]: 60%; inhibition at 25 µM [26]: 40%; inhibition at 25 µM [27]: 32%; inhibition at 25 µM [28]: 86%; inhibition at 25 µM [29]: 63%; inhibition at 25 µM [30]: 57%; inhibition at 25 µM [31]: 48%; inhibition at 72 h, 25 µM [32]: 79%; inhibition at 25 µM [33]: 60%; inhibition at 25 µM [34]: 83%; inhibition at 25 µM [35]: 54% |
